Assay [1] deals with PBMC. The experiment in a line: Induction of TNFalpha production in human PBMC at 1 ug/ml after 48 hrs by ELISA. Format: functional. In outline:
(§1)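 PBMCs were isolated from heparinized venous blood by Ficoll-Hypaque density gradient centrifugation. Cells were cultured at 1 × 10^6/mL in RPMI 1640 with 10% fetal calf serum, with or without compound at 1 or 10 µg/mL, for 48 h at 37 °C. Cytokines in the culture supernatants were measured by commercial ELISA kits.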

Assay [2] relates to PBMC. Kind of assay: Induction of IL10 production in human PBMC at 1 ug/ml after 48 hrs by ELISA. The assay is classed as functional, cell-based. Summed up:
as §1
A general note: An ELISA detects its analyte on a solid surface through an enzyme-linked reagent.

The test system of assay [3] is PBMC. Kind of assay: Induction of IL10 production in human PBMC at 10 ug/ml after 48 hrs by ELISA. The assay is classed as functional, cell-based. In outline: as §1
Assay [4] has as its system PBMC. The experiment in a line: Induction of IFN-gamma production in human PBMC at 1 ug/ml after 48 hrs by ELISA. Format: functional, cell-based. In outline:
as §1

Assay [5] relates to PBMC. The experiment in a line: Induction of TNFalpha production in human PBMC at 10 ug/ml after 48 hrs by ELISA. The assay is classed as functional. Summed up:
as §1

In assay [6] the test system is PBMC. The experiment in a line: Induction of IL4 production in human PBMC at 10 ug/ml after 48 hrs by ELISA. Format: functional, cell-based. Summed up: as §1
Assay [7] concerns PBMC. The experiment in a line: Induction of IL6 production in human PBMC at 1 ug/ml after 48 hrs by ELISA. The assay is classed as functional. In outline:
as §1

Assay [8] relates to PBMC. Kind of assay: Induction of IL12 production in human PBMC at 1 ug/ml after 48 hrs by ELISA. Format: functional. Summed up: as §1
For assay [9], the system named is PBMC. Kind of assay: Induction of IL6 production in human PBMC at 10 ug/ml after 48 hrs by ELISA. Format: functional. Summed up:
as §1

Assay [10] concerns PBMC. The experiment in a line: Induction of IL4 production in human PBMC at 1 ug/ml after 48 hrs by ELISA. The assay is classed as functional, cell-based. In outline: as §1
Assay [11] concerns PBMC. Kind of assay: Induction of IFN-gamma production in human PBMC at 10 ug/ml after 48 hrs by ELISA. Format: functional, cell-based. In outline:
as §1

Assay [12] deals with PBMC. The experiment in a line: Induction of IL12 production in human PBMC at 10 ug/ml after 48 hrs by ELISA. The assay is classed as functional. In outline: as §1

Active and inactive are the calls of the source. The rule behind the calls is not given here.

As to `COc1cc(C(=O)O[C@@H]2C[C@](C)(O)[C@H]3[C@H](O[C@@H]4O[C@H](CO)[C@@H](O)[C@H](O)[C@H]4O)OC=C[C@H]32)ccc1O`, the Activity with PBMC [1], in the assay on PBMC [5], in the assay on PBMC [7], with PBMC [8], in the assay on PBMC [9] and with PBMC [12] was under 7.8 pg/mL in each case. For the same molecule, the result in the assay on PBMC [2], in the assay on PBMC [3], with PBMC [4], in the assay with PBMC [6], in the assay on PBMC [10] and in the assay with PBMC [11] was inactive.
`CC1(C)[C@@H](O)CC[C@]2(C)[C@H]3CC=C4[C@@H]5C[C@@]6(C)C[C@H](OC6=O)[C@]5(C)CC[C@@]4(C)[C@]3(C)CC[C@@H]12` [3-EPIABRUSLACTONE A]: the Activity in the assay on PBMC [1] was under 7.8 pg/mL; in the assay with PBMC [5], under 7.8 pg/mL; in the assay on PBMC [7], under 7.8 pg/mL; with PBMC [8], under 7.8 pg/mL; in the assay on PBMC [9], 308.4 pg/mL; in the assay with PBMC [12], under 7.8 pg/mL. Also, the result with PBMC [2], with PBMC [3], in the assay with PBMC [4], in the assay with PBMC [6], with PBMC [10] and with PBMC [11] was inactive.
`CC1(C)[C@H](O)CC[C@]2(C)[C@H]3CC=C4[C@@H]5C[C@@]6(C)C[C@H](OC6=O)[C@]5(C)CC[C@@]4(C)[C@]3(C)CC[C@@H]12` [ABRUSLACTONE A]: the Activity is under 7.8 pg/mL in the assay with PBMC [1]; 22.7 pg/mL in the assay with PBMC [5]; 22.5 pg/mL in the assay on PBMC [7]; under 7.8 pg/mL in the assay on PBMC [8]; 777.2 pg/mL in the assay on PBMC [9]; 28.3 pg/mL in the assay on PBMC [12]. Moreover, the result in the assay on PBMC [2], with PBMC [3], with PBMC [4], with PBMC [6], in the assay with PBMC [10] and with PBMC [11] was inactive.
As for `C[C@H]1C(=O)CC[C@@H]2[C@]1(C)CC[C@H]1[C@@]2(C)CC[C@@]2(C)[C@@H]3CC(C)(C)CC[C@]3(CO)CC[C@]12C` [CANOPHYLLOL], the Activity in the assay on PBMC [1] worked out at 132.5 pg/mL; in the assay on PBMC [5], 322.9 pg/mL; with PBMC [7], 2579.3 pg/mL; in the assay on PBMC [8], 47.3 pg/mL; in the assay on PBMC [9], 2579.2 pg/mL; with PBMC [12], 104.3 pg/mL. The result in the assay on PBMC [2], in the assay with PBMC [3], with PBMC [4], in the assay with PBMC [6], with PBMC [10] and with PBMC [11] was inactive.
`CC(=O)OC[C@]12[C@H](OC(=O)c3ccccc3)[C@H](OC(C)=O)[C@@H]3[C@@H](OC(C)=O)[C@@]14O[C@@]3(C)COC(=O)c1cccnc1C(C)C(C)C(=O)O[C@@H]([C@H](OC(C)=O)[C@@H]2OC(=O)c1ccccc1)[C@]4(C)O` (some centres undefined) [EBENIFOLINE E III]: the Activity in the assay with PBMC [1], in the assay on PBMC [5], in the assay with PBMC [7], in the assay with PBMC [8], in the assay on PBMC [9] and in the assay on PBMC [12] was under 7.8 pg/mL in each case. Besides, the outcome in the assay with PBMC [2], with PBMC [3], in the assay on PBMC [4], in the assay on PBMC [6], in the assay on PBMC [10] and in the assay on PBMC [11] was inactive.
Consider `CC1(C)[C@@H](O)CC[C@]2(C)[C@H]3CC=C4[C@H]5C[C@](C)(C(=O)O)CC[C@]5(C)CC[C@@]4(C)[C@]3(C)CC[C@@H]12` [EPIKATONIC ACID], for which the Activity in the assay with PBMC [1] is under 7.8 pg/mL; in the assay on PBMC [5], under 7.8 pg/mL; in the assay on PBMC [7], 16.2 pg/mL; in the assay on PBMC [8], under 7.8 pg/mL; in the assay on PBMC [9], 22.9 pg/mL; in the assay with PBMC [12], under 7.8 pg/mL. For the same molecule, the result in the assay on PBMC [2], with PBMC [3], in the assay on PBMC [4], in the assay on PBMC [6], in the assay on PBMC [10] and in the assay with PBMC [11] was inactive.
As to `C[C@@H]1O[C@@H](O[C@@H]2[C@@H](O)[C@H](OCCc3ccc(O)c(O)c3)O[C@H](COC(=O)/C=C/c3ccc(O)c(O)c3)[C@H]2O)[C@H](O)[C@H](O)[C@H]1O` [ISOACTEOSIDE], the Activity in the assay with PBMC [1] is under 7.8 pg/mL; in the assay with PBMC [5] it was under 7.8 pg/mL; in the assay with PBMC [7] it was 101.5 pg/mL; in the assay with PBMC [8], under 7.8 pg/mL; in the assay on PBMC [9], 175.5 pg/mL; in the assay on PBMC [12] it was under 7.8 pg/mL. For the same molecule, the result in the assay with PBMC [2], in the assay with PBMC [3], with PBMC [4], in the assay with PBMC [6], with PBMC [10] and in the assay with PBMC [11] was inactive.
Take `CC(C)c1cc2c(cc1O)[C@@]1(C)CCC[C@](C)(C(=O)O)[C@@H]1CC2` [LAMBERTIC ACID]: the Activity was under 7.8 pg/mL with PBMC [1]; under 7.8 pg/mL with PBMC [5]; 59.8 pg/mL with PBMC [7]; under 7.8 pg/mL in the assay with PBMC [8]; 1454.4 pg/mL with PBMC [9]; under 7.8 pg/mL in the assay with PBMC [12]. The result with PBMC [2], with PBMC [3], in the assay with PBMC [4], in the assay on PBMC [6], in the assay with PBMC [10] and in the assay with PBMC [11] was inactive.
As to `CC(=O)OC[C@]12[C@H](OC(C)=O)[C@H](OC(C)=O)[C@@H]3[C@@H](OC(C)=O)[C@@]14O[C@@]3(C)COC(=O)c1cccnc1C(C)C(C)C(=O)O[C@@H]([C@H](OC(C)=O)[C@@H]2OC(=O)c1ccccc1)[C@]4(C)O` (some centres undefined) [MAYTEINE], the Activity was 22 pg/mL in the assay on PBMC [1]; 24.6 pg/mL in the assay with PBMC [5]; 1245.2 pg/mL in the assay on PBMC [7]; 14.3 pg/mL with PBMC [8]; 1576.2 pg/mL in the assay with PBMC [9]; 14.7 pg/mL in the assay on PBMC [12]. Also, the outcome in the assay with PBMC [2], in the assay on PBMC [3], with PBMC [4], in the assay on PBMC [6], in the assay on PBMC [10] and in the assay on PBMC [11] was inactive.
Take `COc1c(O)cc(-c2oc3cc(O)cc(O)c3c(=O)c2O)cc1O` [MEARNSETIN]: the Activity with PBMC [1] was 31.3 pg/mL; in the assay on PBMC [5], under 7.8 pg/mL; in the assay on PBMC [7], 783.6 pg/mL; in the assay with PBMC [8] it was 14.3 pg/mL; in the assay on PBMC [9] it was 203.4 pg/mL; in the assay with PBMC [12] it was under 7.8 pg/mL. The outcome in the assay on PBMC [2], with PBMC [3], in the assay on PBMC [4], in the assay on PBMC [6], in the assay on PBMC [10] and in the assay on PBMC [11] was inactive.
On to `COc1c(O)cc([C@H]2Oc3c(c(O)cc(O)c3[C@H]3c4c(O)cc(O)cc4O[C@H](c4ccc(O)cc4)[C@@H]3O)C[C@H]2O)cc1O` [OURATEAPROANTHOCYANIDIN A], for which the Activity with PBMC [1] is under 7.8 pg/mL; with PBMC [5] it was under 7.8 pg/mL; with PBMC [7], 28.1 pg/mL; in the assay on PBMC [8] it was under 7.8 pg/mL; with PBMC [9], 174.4 pg/mL; in the assay with PBMC [12] it was under 7.8 pg/mL. The result with PBMC [2], in the assay with PBMC [3], with PBMC [4], in the assay on PBMC [6], with PBMC [10] and in the assay with PBMC [11] was inactive.
For the molecule `C[C@@H]1[C@@]23CC[C@H]4[C@@](C)(CC[C@@]5(C)[C@@H]6C[C@](C)(C(=O)O)CC[C@]6(C)CC[C@]45C)[C@@H]2CC[C@@]1(O)OC3` [SALASPERMIC ACID], the Activity is 54.5 pg/mL in the assay with PBMC [1]; under 7.8 pg/mL in the assay with PBMC [5]; 857.3 pg/mL in the assay on PBMC [7]; 21.6 pg/mL with PBMC [8]; 109.6 pg/mL with PBMC [9]; under 7.8 pg/mL in the assay on PBMC [12]. Besides, the outcome in the assay on PBMC [2], with PBMC [3], in the assay on PBMC [4], in the assay with PBMC [6], in the assay on PBMC [10] and in the assay on PBMC [11] was inactive.
